Converted amounts (≈) assume the structure as drawn.
Experiments:
Type in all cases: functional
Nakaseomyces glabratus [1] = test: Evaluation of In vitro antifungal activity against Torulopsis glabrata 78 by broth macro dilution method
Outline: (§1)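 Yeast MIC and MFC by broth macrodilution per NCCLS M27-P in RPMI-1640 buffered with 0.165 M MOPS. Fluconazole in sterile water, other drugs in DMSO. C. parapsilosis ATCC 22019 is the reference strain in each run. MIC is the lowest concentration with turbidity ≤ the 80% inhibition standard. For MFC, 0.04 mL from clear tubes is plated on Sabouraud agar; MFC is the lowest concentration giving ≤1 colony.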

Microsporum canis = test: In vitro evaluation of minimum inhibitory concentration against Microsporum canis 47
Outline: (§2)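 Stocks are 800 μg/mL in 50% ethanol. Each plate gets 10 μL of inoculum at 10^5 cfu/mL. Incubation at 25 °C, 48 h for yeasts and 120 h for dermatophytes and molds. Organisms are ATCC strains or clinical isolates.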

Mus sp. [2] = test: In vivo evaluation of % survival rate after peroral administration on 5th day at dose 0.5 mg/kg; conditions: route oral
Mus sp. [3] = test: In vivo evaluation of % survival rate after peroral administration on 5th day at dose 1 mg/kg; conditions: Mus sp., po
Candida parapsilosis [4] = test: Evaluation of In vitro antifungal activity against Candida parapsilosis 2.07 by broth macro dilution method; conditions: Lodderomyces parapsilosis; outline: as §1
Candida albicans [5] = test: Evaluation of […] antifungal activity against Candida albicans 60 by broth macro dilution method; outline: as §1
Candida albicans [6] = test: In vivo evaluation of minimum inhibitory concentration against Candida albicans 406; conditions: Candida albicans; read-out: MIC
Outline: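 Broth macrodilution MIC following NCCLS M27-P, in RPMI-1640 buffered with 0.165 M MOPS. Fluconazole was dissolved in water and other drugs in DMSO. C. parapsilosis ATCC 22019 served as the reference strain in every run. MIC was the lowest concentration giving turbidity at or below the 80% inhibition standard.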

Candida albicans [7] = test: In vitro evaluation of minimum inhibitory concentration against Candida albicans 76; conditions: Candida albicans; read-out: MIC; outline: as §2
Rattus norvegicus = test: In vivo evaluation of antifungal activity against vaginal candidosis in rat at dose 0.1 mg/kg on 15th day
Outline: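 Groups of 10 female Wistar rats given estradiol 25 mg/kg sc on day -5, then vaginally inoculated with C. albicans on day 0. Infection is confirmed by culture of day-3 swabs. Compound is dosed orally once daily on days 3–5; controls get vehicle. Cure is scored by culture of vaginal swabs taken on days 10 and 15.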

Pichia kudriavzevii [8] = test: In vitro evaluation of minimum inhibitory concentration against Candida krusei 70; outline: as §2
Mus sp. [9] = test: In vivo evaluation of % survival rate after peroral administration on 9th day at dose 1 mg/kg; conditions: route oral, 1 mg/kg
Candida albicans [10] = test: Evaluation of In vitro antifungal activity against Candida albicans C52 by broth macro dilution method; outline: as §1
Kluyveromyces marxianus = test: In vitro evaluation of minimum inhibitory concentration against Candida pseudotropicalis 13; conditions: Kluyveromyces marxianus; read-out: MIC; outline: as §2
Nannizzia gypsea = test: In vitro evaluation of minimum inhibitory concentration against Microsporum gypseum 22; outline: as §2
Candida albicans [11] = test: Evaluation of In vitro antifungal activity against Candida albicans 406 by broth macro dilution method; outline: as §1
Mus sp. [12] = test: In vivo evaluation of % survival rate after peroral administration on 9th day at dose 0.5 mg/kg; conditions: Mus sp., po
Nakaseomyces glabratus [13] = test: In vitro evaluation of minimum inhibitory concentration against Torulopsis glabrata 78; outline: as §2
Candida parapsilosis [14] = test: Evaluation of In vitro antifungal activity against Candida parapsilosis C292 by broth macro dilution method; conditions: Lodderomyces parapsilosis; outline: as §1
Rhodotorula mucilaginosa = test: In vitro evaluation of minimum inhibitory concentration against Rhodotorula rubra 16; conditions: Rhodotorula mucilaginosa; read-out: MIC; outline: as §2
Candida tropicalis [15] = test: In vitro evaluation of minimum inhibitory concentration against Candida tropicalis 2.11; conditions: Candida tropicalis; read-out: MIC; outline: as §2
Mus musculus = test: In vivo evaluation of % survival rate after peroral administration on 7th day at dose 0.5 mg/kg; conditions: route oral
Mus sp. [16] = test: In vivo evaluation of % survival rate after peroral administration on 3rd day at dose 1 mg/kg; conditions: Mus sp., po
Candida tropicalis [17] = test: Evaluation of In vitro antifungal activity against Candida tropicalis 50 by broth macro dilution method; outline: as §1
Aspergillus flavus = test: In vitro evaluation of minimum inhibitory concentration against Aspergillus flavus 19; conditions: Aspergillus flavus; read-out: MIC; outline: as §2
Cryptococcus neoformans = test: Evaluation of In vitro antifungal activity against Cryptococcus neoformans 87 by broth macro dilution method; outline: as §1
[18] = test system: Meyerozyma guilliermondii; test: Evaluation of In vitro antifungal activity against Candida guilliermondii 26 by broth macro dilution method; outline: as §1
Candida parapsilosis [19] = test: In vitro evaluation of minimum inhibitory concentration against Candida parapsilosis 61; outline: as §2
Pichia kudriavzevii [20] = test: Evaluation of In vitro antifungal activity against Candida krusei 70 by broth macro dilution method; outline: as §1

With C[C@@H](NC(=O)c1ccc(C(F)(F)F)cc1)[C@](O)(Cn1cncn1)c1ccc(F)cc1F the MFC (Nakaseomyces glabratus [1]) was > 64 µg/mL, the MIC (Nakaseomyces glabratus [1]) was 8 µg/mL (≈ 18.2 µM) and the MIC (Microsporum canis) was 20 µg/mL (≈ 45.4 µM). For the same compound, the survival at 0.5 mg/kg (Mus sp. [2]) was 100%, the survival at 1 mg/kg (Mus sp. [3]) was 100% and the MFC (Candida parapsilosis [4]) was 64 µg/mL (≈ 145 µM). The MIC (Candida parapsilosis [4]) was 0.063 µg/mL (≈ 0.143 µM), the MIC (Candida albicans [5]) was < 0.031 µg/mL and the MIC (Candida albicans [6]) was 0.15 µg/mL (≈ 0.341 µM). It also gave an MIC (Candida albicans [7]) of 80 µg/mL (≈ 182 µM), a Cure rate (Rattus norvegicus) of 20% and an MIC (Pichia kudriavzevii [8]) of 20 µg/mL (≈ 45.4 µM). For the same compound, the Survival (Mus sp. [9]) was 100%, the MFC (Candida albicans [10]) was > 64 µg/mL and the MIC (Candida albicans [10]) was < 0.031 µg/mL. For the same compound, the MIC (Kluyveromyces marxianus) was 40 µg/mL (≈ 90.8 µM), the MIC (Nannizzia gypsea) was 10 µg/mL (≈ 22.7 µM) and the MFC (Candida albicans [11]) was > 64 µg/mL. The MIC (Candida albicans [11]) was < 0.031 µg/mL, the survival at 0.5 mg/kg (Mus sp. [12]) was 70% and the MIC (Nakaseomyces glabratus [13]) was 20 µg/mL (≈ 45.4 µM). For the same compound, the MFC (Candida parapsilosis [14]) was 4 µg/mL (≈ 9.08 µM), the MIC (Candida parapsilosis [14]) was 0.063 µg/mL (≈ 0.143 µM) and the MIC (Rhodotorula mucilaginosa) was 1.25 µg/mL (≈ 2.84 µM). It also gave an MIC (Candida tropicalis [15]) of 80 µg/mL (≈ 182 µM), a survival at 0.5 mg/kg (Mus musculus) of 95% and a survival at 1 mg/kg (Mus sp. [16]) of 100%. For the same compound, the MFC (Candida tropicalis [17]) was > 64 µg/mL, the MIC (Candida tropicalis [17]) was 1 µg/mL (≈ 2.27 µM) and the MIC (Aspergillus flavus) was 20 µg/mL (≈ 45.4 µM). For the same compound, the MFC (Cryptococcus neoformans) was > 64 µg/mL, the MIC (Cryptococcus neoformans) was 0.5 µg/mL (≈ 1.14 µM) and the MFC [18] was 4 µg/mL (≈ 9.08 µM). For the same compound, the MIC [18] was 0.25 µg/mL (≈ 0.568 µM), the MIC (Candida parapsilosis [19]) was 2.5 µg/mL (≈ 5.68 µM) and the MFC (Pichia kudriavzevii [20]) was 8 µg/mL (≈ 18.2 µM).
